# According to ChEMBL document CHEMBL4819040, “Limonoids from Guarea guidonia and Cedrela odorata: Heat Shock Protein 90 (Hsp90) Modulator Properties of Chisomicine D” (J Nat Prod, 2021):
# Activity calls are given as the source filed them. The calls are words filed in the database; no cut-off is given here.
# Columns and labels:
# [1] = molecular target: T1, Heat shock protein HSP 90-alpha (Homo sapiens, UniProt P07900); assay: Binding affinity to recombinant human HSP90alpha by surface plasmon resonance analysis
# [2] = molecular target: T1, Heat shock protein HSP 90-alpha; assay: Effect on HSP90alpha in human U-937 cells assessed as HSP70 protein level at 10 uM after 48 hrs by Western blot analysis (reference value: 0.83); format: cell-based; conditions: filed as modulator
# In short: (§1)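 U937 cells (RPMI 1640, 10% FBS, 37 °C, 5% CO2) treated 48 h at 10, 20 or 30 μM, DMSO vehicle ≤0.3%. RIPA lysates, Bradford protein assay, SDS-PAGE, nitrocellulose, HRP secondary with ECL detection. GAPDH loading control, densitometry normalized. Run in duplicate.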
# [3] = molecular target: T1, Heat shock protein HSP 90-alpha; assay: Effect on HSP90alpha in human U-937 cells assessed as ERK2 protein level at 20 uM after 48 hrs by Western blot analysis (reference value: 0.69); format: cell-based; conditions: filed as modulator; in short: as §1
# [4] = molecular target: T1, Heat shock protein HSP 90-alpha; assay: Effect on HSP90alpha in human U-937 cells assessed as ERK2 protein level at 30 uM after 48 hrs by Western blot analysis (reference value: 0.69); format: cell-based; conditions: filed as modulator; in short: as §1
# U-937 [5] = assay: Induction of cell cycle arrest in human U937 cells assessed as decrease in cells at S phase at 20 uM incubated for 48 hrs PI staining based flow cytometric analysis (reference value: 23.6 %); format: functional; design: scale not given: the % may be the effect or the level left
# U-937 [6] = assay: Induction of cell cycle arrest in human U937 cells assessed as phosphorylated CDC2 expression at 10 uM by Western blotting analysis (reference value: 1.07); format: functional
# In short: (§2)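 U937 cells given vehicle (DMSO) or 10 or 20 μM. RIPA whole-cell lysates (protease/phosphatase inhibitors) resolved by SDS-PAGE, blotted to nitrocellulose, ECL detection. Targets: pro-caspase 3/caspase 3 or p-CDC2 (p34)/CDC2. Densitometry normalized. Duplicate experiments.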
# [7] = molecular target: T1, Heat shock protein HSP 90-alpha; assay: Effect on HSP90alpha in human U-937 cells assessed as JNK p46 protein level at 30 uM after 48 hrs by Western blot analysis (reference value: 1.22); format: cell-based; conditions: filed as modulator; in short: as §1
# [8] = molecular target: T1, Heat shock protein HSP 90-alpha; assay: Effect on HSP90alpha in human U-937 cells assessed as HSP70 protein level at 20 uM after 48 hrs by Western blot analysis (reference value: 0.83); format: cell-based; conditions: filed as modulator; in short: as §1
# U-937 [9] = assay: Induction of apoptosis in human U-937 cells assessed as early apoptotic cells at 20 uM after 48 hrs by AnnexinV-FITC/propidium iodide staining based flow cytometry (reference value: 4.90 %); format: functional
# [10] = molecular target: T1, Heat shock protein HSP 90-alpha; assay: Effect on HSP90alpha in human U-937 cells assessed as HSP70 protein level at 30 uM after 48 hrs by Western blot analysis (reference value: 0.83); format: cell-based; conditions: filed as modulator; in short: as §1
# U-937 [11] = assay: Induction of cell cycle arrest in human U937 cells assessed as phosphorylated CDC2 expression at 20 uM by Western blotting analysis (reference value: 1.07); format: functional; in short: as §2
# [12] = molecular target: T1, Heat shock protein HSP 90-alpha; assay: Effect on HSP90alpha in human U-937 cells assessed as p-JNK p54 protein level at 10 uM after 48 hrs by Western blot analysis (reference value: 2.22); format: cell-based; conditions: filed as modulator; in short: as §1
# [13] = molecular target: T1, Heat shock protein HSP 90-alpha; assay: Effect on HSP90alpha in human U-937 cells assessed as HSP90 protein level at 30 uM after 48 hrs by Western blot analysis (reference value: 1.12); format: cell-based; conditions: filed as modulator; in short: as §1
# [14] = molecular target: T1, Heat shock protein HSP 90-alpha; assay: Effect on HSP90alpha in human U-937 cells assessed as HSP90 protein level at 10 uM after 48 hrs by Western blot analysis (reference value: 1.12); format: cell-based; conditions: filed as modulator; in short: as §1
# [15] = molecular target: T1, Heat shock protein HSP 90-alpha; assay: Effect on HSP90alpha in human U-937 cells assessed as p-JNK p46 protein level at 10 uM after 48 hrs by Western blot analysis (reference value: 1.06); format: cell-based; conditions: filed as modulator; in short: as §1
# [16] = molecular target: T1, Heat shock protein HSP 90-alpha; assay: Effect on HSP90alpha in human U-937 cells assessed as p-JNK p46 protein level at 30 uM after 48 hrs by Western blot analysis (reference value: 1.06); format: cell-based; conditions: filed as modulator; in short: as §1
# U-937 [17] = assay: Induction of apoptosis in human U-937 cells assessed as necrotic cells at 20 uM after 48 hrs by AnnexinV-FITC/propidium iodide staining based flow cytometry (reference value: 0 %); format: functional
# [18] = molecular target: T1, Heat shock protein HSP 90-alpha; assay: Effect on HSP90alpha in human U-937 cells assessed as JNK p46 protein level at 10 uM after 48 hrs by Western blot analysis (reference value: 1.22); format: cell-based; conditions: filed as modulator; in short: as §1
# [19] = molecular target: T1, Heat shock protein HSP 90-alpha; assay: Inhibition of HSP90alpha (unknown origin) at 10 to 20 uM; conditions: dose 10-20 µM
# U-937 [20] = assay: Induction of apoptosis in human U-937 cells assessed as cleavage of pro-caspase at 20 uM by Western blotting analysis; format: functional, cell-based; in short: as §2
# U-937 [21] = assay: Induction of cell cycle arrest in human U937 cells assessed as CDC2 protein expression at 10 uM by Western blotting analysis (reference value: 1.22); format: functional; in short: as §2
# U-937 [22] = assay: Induction of apoptosis in human U-937 cells assessed as viable cells at 20 uM after 48 hrs by AnnexinV-FITC/propidium iodide staining based flow cytometry (reference value: 82.7 %); format: functional; conditions: read-out: Activity
# U-937 [23] = assay: Induction of apoptosis in human U-937 cells assessed as late apoptotic cells at 20 uM after 48 hrs by AnnexinV-FITC/propidium iodide staining based flow cytometry (reference value: 12.4 %); format: functional
# [24] = molecular target: T1, Heat shock protein HSP 90-alpha; assay: Effect on HSP90alpha in human U-937 cells assessed as JNK p46 protein level at 20 uM after 48 hrs by Western blot analysis (reference value: 1.22); format: cell-based; conditions: filed as modulator; in short: as §1
# [25] = molecular target: T1, Heat shock protein HSP 90-alpha; assay: Effect on HSP90alpha in human U-937 cells assessed as HSP90 protein level at 20 uM after 48 hrs by Western blot analysis (reference value: 1.12); format: cell-based; conditions: filed as modulator; in short: as §1
# [26] = molecular target: T1, Heat shock protein HSP 90-alpha; assay: Effect on HSP90alpha in human U-937 cells assessed as p-ERK2 protein level at 10 uM after 48 hrs by Western blot analysis (reference value: 1.67); format: cell-based; conditions: filed as modulator; in short: as §1
# [27] = Cytotoxicity against human PBMC cells assessed as cell viability after 48 hrs by MTT assay; format: cell-based
# In short: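 PBMCs isolated from healthy-donor buffy coats on Ficoll-Hypaque gradients, exposed to 30 μM or DMSO for 48 h. Viability read by MTT (absorbance 550 nm). Technical triplicates, repeated twice.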
# [28] = molecular target: T1, Heat shock protein HSP 90-alpha; assay: Effect on HSP90alpha in human U-937 cells assessed as p-JNK p46 protein level at 20 uM after 48 hrs by Western blot analysis (reference value: 1.06); format: cell-based; conditions: filed as modulator; in short: as §1
# U-937 [29] = assay: Induction of cell cycle arrest in human U937 cells assessed as increase in cells at G2 phase at 20 uM incubated for 48 hrs PI staining based flow cytometric analysis (reference value: 11.1 %); format: functional
# [30] = molecular target: T1, Heat shock protein HSP 90-alpha; assay: Effect on HSP90alpha in human U-937 cells assessed as ERK2 protein level at 10 uM after 48 hrs by Western blot analysis (reference value: 0.69); format: cell-based; conditions: filed as modulator; in short: as §1
# U-937 [31] = assay: Induction of cell cycle arrest in human U937 cells assessed as G1 phase cells at 20 uM incubated for 48 hrs PI staining based flow cytometric analysis (reference value: 60.8 %); format: functional
# U-937 [32] = assay: Induction of cell cycle arrest in human U937 cells assessed as CDC2 protein expression at 20 uM by Western blotting analysis (reference value: 1.22); format: functional; in short: as §2
# [33] = molecular target: T1, Heat shock protein HSP 90-alpha; assay: Effect on HSP90alpha in human U-937 cells assessed as JNK p54 protein level at 10 uM after 48 hrs by Western blot analysis (reference value: 2.45); format: cell-based; conditions: filed as modulator; in short: as §1
compound,measurement,setting,value
CC(=O)O[C@H]1C[C@@]2(C)[C@H](C3=CC(=O)O[C@@H]3O)OC(=O)[C@H]3O[C@]32[C@@]2(C)[C@H]1[C@@]1(C)[C@@H](OC(C)=O)CC(=O)OC(C)(C)[C@@H]1C[C@H]2OC(C)=O,Kd,[1],Not Active
CC(=O)O[C@H]1CC(=O)OC(C)(C)[C@@H]2C[C@@H](OC(C)=O)[C@@]3(C)C4=CC[C@@H](C(O)(CO)CCO)[C@]4(C)CC[C@@H]3[C@@]12C (stereo partly specified),Kd,[1],Not Active
COC(=O)C[C@H]1C(C)(C)[C@H](OC(=O)C(O)C(C)C)[C@@H]2C=C3C4CC(=O)O[C@@H](c5ccoc5)[C@]4(C)CC[C@@H]3[C@@]1(C)C2=O (stereo partly specified),Kd,[1],Not Active
C=C(C)C(=O)O[C@@H]1/C=C\[C@]2(O)C3=CC(=O)O[C@@H](c4ccoc4)[C@]3(C)CC[C@]2(O)[C@]2(C)C(=O)C[C@@]1(C)[C@@H]2CC(=O)OC,Kd,[1],Not Active
CC(=O)O[C@H]1C[C@@]2(C)[C@H](C3=CC(=O)O[C@@H]3O)OC(=O)[C@H]3O[C@]32[C@@]2(C)[C@H]1[C@@]1(C)C=CC(=O)OC(C)(C)[C@@H]1C[C@H]2OC(C)=O,Kd,[1],Not Active
CC(=O)O[C@H]1C[C@@]2(C)[C@H](c3ccoc3)OC(=O)[C@H]3O[C@]32[C@@]2(C)[C@H]1[C@@]1(C)[C@@H](OC(C)=O)CC(=O)OC(C)(C)[C@@H]1C[C@H]2OC(C)=O,Kd,[1],Not Active
COC(=O)C[C@H](OC(C)=O)[C@]1(C)[C@H]2[C@@H](OC(C)=O)C[C@@]3(C)[C@H](c4ccoc4)OC(=O)[C@H]4O[C@]43[C@]2(C)[C@H](OC(C)=O)C[C@H]1C(C)(C)O,Kd,[1],Not Active
C/C=C(\C)C(=O)O[C@@H]1/C=C\C2=C3CC(=O)O[C@@H](c4ccoc4)[C@]3(C)CC[C@]2(O)[C@]2(C)C(=O)C[C@@]1(C)[C@@H]2CC(=O)OC (relative stereo),Kd,[1],Not Active
C/C=C(\C)C(=O)O[C@@H]1/C=C\[C@]2(O)C3=CC(=O)O[C@@H](c4ccoc4)[C@]3(C)CC[C@]2(O)[C@]2(C)C(=O)C[C@@]1(C)[C@@H]2CC(=O)OC (relative stereo),fold change (FC),[2],1.3
same,fold change (FC),[3],1.17
same,fold change (FC),[4],1.03
same,Activity,U-937 [5],12.3%
same,fold change (FC),U-937 [6],0.84
same,fold change (FC),[7],0.65
same,fold change (FC),[8],0.91
same,Activity,U-937 [9],8.62%
same,fold change (FC),[10],1
same,fold change (FC),U-937 [11],1.09
same,fold change (FC),[12],1.45
same,fold change (FC),[13],0.93
same,fold change (FC),[14],1.21
same,fold change (FC),[15],0.97
same,fold change (FC),[16],0.95
same,Activity,U-937 [17],0%
same,fold change (FC),[18],1.13
same,inhibition,[19],inactive
same,Activity,U-937 [20],Active
same,fold change (FC),U-937 [21],1.18
same,viability at 20 µM,U-937 [22],63.1%
same,Activity,U-937 [23],28.3%
same,fold change (FC),[24],0.92
same,fold change (FC),[25],0.82
same,fold change (FC),[26],2.12
same,Activity,[27],Non-Toxic
same,fold change (FC),[28],1.01
same,Activity,U-937 [29],16.7%
same,fold change (FC),[30],1.17
same,Activity,U-937 [31],53.1%
same,fold change (FC),U-937 [32],0.58
same,fold change (FC),[33],1.18
COC(=O)C[C@H]1C(C)(C)[C@H](O)[C@@H]2CC3=C4CC(=O)O[C@@H](c5ccoc5)[C@]4(C)CC[C@@H]3[C@@]1(C)C2=O [PROCERANOLIDE],Kd,[1],Not Active
